Measured values: ChEMBL document CHEMBL1777805, “2-Arylmethylaminomethyl-5,6-dihydroxychromone derivatives with selective anti-HCV activity” (Bioorg Med Chem Lett, 2011)

Legend:
[1] = Cytotoxicity against human HuH7 cells assessed as reduction in cell proliferation; format: cell-based, Huh-7
[2] = system: Hepatitis C virus; assay: Antiviral activity against HCV in human HuH7 cells assessed as inhibition of RNA replication after 4 days by FRET-based assay; format: functional, organism-based, Hepacivirus hominis; conditions: Huh-7, 96 h
Summary of the method: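 Huh-7 cells carrying an HCV replicon were seeded at 5 × 10³/well in complete DMEM with 500 µg/mL G418 and held 24 h at 37 °C, 5% CO₂. The medium was then refreshed and compounds were added at 0.1–100 µM (seven levels) from DMSO stock. After 4 days at 37 °C, cells were lysed. NS3 protease FRET signal was read at 340 ex/490 em. IFN-α2b (10000 units/well) served as positive control.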

For `O=c1cc(CNCc2ccc(O)cc2)oc2ccc(O)c(O)c12`, which CC50 [1] is on record?
The CC50 was 62.7 µM.

And the EC50 [2]?
Its EC50 is over 100 µM.

With `O=c1cc(CNCc2cccc(F)c2)oc2ccc(O)c(O)c12` as the molecule, how does the CC50 [1] read?
The CC50 was over 100 µM.

What about the EC50 [2] of the same molecule?
The EC50 was over 100 µM.

For `Cc1ccccc1CNCc1cc(=O)c2c(O)c(O)ccc2o1`, which CC50 [1] is on record?
Its CC50 is 52.2 µM.

What about the EC50 [2] of the same molecule?
The EC50 was 1.2 µM.

For `O=c1cc(CNCc2ccc([N+](=O)[O-])cc2)oc2ccc(O)c(O)c12`, which CC50 [1] is on record?
Its CC50 is 73.3 µM.

And the EC50 [2]?
The EC50 was over 100 µM.

Which CC50 [1] does the source give for `O=c1cc(CNCc2ccccc2O)oc2ccc(O)c(O)c12` here?
The CC50 was over 100 µM.

What about the EC50 [2] of the same molecule?
The EC50 was over 100 µM.

Which CC50 [1] does the source give for `O=c1cc(CNCc2ccc(I)cc2)oc2ccc(O)c(O)c12` here?
The CC50 was 41.7 µM.

And the EC50 [2]?
Its EC50 is 4.1 µM.

Which results are given for `O=c1cc(CNCc2cccc([N+](=O)[O-])c2)oc2ccc(O)c(O)c12`?
CC50 [1]: > 100 µM; EC50 [2]: > 100 µM

Which CC50 [1] does the source give for `O=c1cc(CNCc2ccc(F)cc2)oc2ccc(O)c(O)c12` here?
Its CC50 is over 100 µM.

What about the EC50 [2] of the same molecule?
The EC50 was over 100 µM.

What does the source list for `O=c1cc(CNCc2ccc(Cl)cc2)oc2ccc(O)c(O)c12`?
CC50 [1]: > 100 µM; EC50 [2]: > 100 µM

Which CC50 [1] does the source give for `O=c1cc(CNCc2ccccc2I)oc2ccc(O)c(O)c12` here?
The CC50 was 87.3 µM.

What about the EC50 [2] of the same molecule?
The EC50 was 6.3 µM.

Which CC50 [1] does the source give for `Cc1cccc(CNCc2cc(=O)c3c(O)c(O)ccc3o2)c1` here?
Its CC50 is over 100 µM.

What about the EC50 [2] of the same molecule?
The EC50 was 2 µM.

Which CC50 [1] does the source give for `O=c1cc(CNCc2cccc(O)c2)oc2ccc(O)c(O)c12` here?
Its CC50 is over 100 µM.

And the EC50 [2]?
Its EC50 is over 100 µM.

What does the source list for `O=c1cc(CNCc2ccccc2Br)oc2ccc(O)c(O)c12`?
CC50 [1]: > 100 µM; EC50 [2]: > 100 µM

Which CC50 [1] does the source give for `O=c1cc(CNCc2cccc(I)c2)oc2ccc(O)c(O)c12` here?
Its CC50 is over 100 µM.

And the EC50 [2]?
Its EC50 is 7.3 µM.

Which CC50 [1] does the source give for `O=c1cc(CNCc2ccccc2)oc2ccc(O)c(O)c12` here?
The CC50 was over 100 µM.

And the EC50 [2]?
The EC50 was over 100 µM.

For `O=c1cc(CNCc2ccc(Br)cc2)oc2ccc(O)c(O)c12`, which CC50 [1] is on record?
The CC50 was over 100 µM.

What about the EC50 [2] of the same molecule?
The EC50 was over 100 µM.

Which results are given for `O=c1cc(CNCc2cccc(Cl)c2)oc2ccc(O)c(O)c12`?
CC50 [1]: > 100 µM; EC50 [2]: 14 µM

Which CC50 [1] does the source give for `O=c1cc(CNCc2cccc(Br)c2)oc2ccc(O)c(O)c12` here?
The CC50 was over 100 µM.

What about the EC50 [2] of the same molecule?
The EC50 was 3.6 µM.

With `O=c1cc(CNCc2ccccc2[N+](=O)[O-])oc2ccc(O)c(O)c12` as the molecule, how does the CC50 [1] read?
Its CC50 is 41.3 µM.

And the EC50 [2]?
Its EC50 is over 100 µM.

For `Cc1ccc(CNCc2cc(=O)c3c(O)c(O)ccc3o2)cc1`, which CC50 [1] is on record?
The CC50 was over 100 µM.

And the EC50 [2]?
Its EC50 is 5.7 µM.

With `O=c1cc(CNCc2ccccc2Cl)oc2ccc(O)c(O)c12` as the molecule, how does the CC50 [1] read?
The CC50 was over 100 µM.

What about the EC50 [2] of the same molecule?
The EC50 was over 100 µM.
